Several values for one entry are separate records, joined by “and”; a condition that tells them apart may be missing. Identical values can stand only once.
How the values were obtained:
[1] = biological target: T1, Hemoglobin HbA (Homo sapiens) (UniProt P69905+P68871); assay: Oxygen pressure at which hemoglobin is 50% saturated with oxygen in the presence of the effector.; type: functional
Summary of the method: (§1)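 Purified stripped human adult Hb in 50 mM bis-Tris, 100 mM NaCl, pH 7.2, at 60-70 µM heme, with effector at 0.5 mM. Catalase and EDTA were added, and the sample was saturated with carbogen. The curve was recorded on a Hemox analyzer as O₂ pressure was lowered over 45-60 min, with saturation read at 577/586.2 nm. P50 came from linear regression of 40-60% saturation points. Single runs, each with its own no-effector control.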

[2] = Hill coefficient at 50% saturation in the presence of effector
[3] = biological target: T1, Hemoglobin HbA (Homo sapiens); assay: Ratio of P50e to P50c (P50 control value with no effector present, 5 mmHg); type: functional; summary of the method: as §1
Homo sapiens [4] = species: Homo sapiens; assay: (§2) P50e is the value in the presence of the effector in whole blood in experiment 1 (in vitro); type: functional
Summary of the method: (§3)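 Heparinized whole blood from healthy volunteers, kept on ice, was given the effector sodium salt from a 200 mM DMSO stock to 5.0 mM final. It was tonometered about 10-12 min at 37 °C and equilibrated at 20%, 40% and 60% O₂. pH, pCO₂, pO₂ and sO₂ were read by blood gas analyzer and co-oximeter, at least in duplicate. ΔP50 = P50e − P50c.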

Homo sapiens [5] = species: Homo sapiens; assay: (§4) P50C is the control value in whole blood in experiment.; type: functional; summary of the method: as §3
Homo sapiens [6] = species: Homo sapiens; assay: (§5) P50e is the value in the presence of the effector in whole blood in experiment 2 (in vitro); type: functional; summary of the method: as §3
[7] = The difference between P50e and P50c tested.; type: functional; summary of the method: as §3
[8] = as §4; type: functional, Homo sapiens; summary of the method: as §3
[9] = P50e is the value in the presence of the effector in whole blood in experiment 3 (in vitro); type: functional, Homo sapiens; summary of the method: as §3
[10] = as §5; type: functional, Homo sapiens; summary of the method: as §3
[11] = as §2; type: functional, Homo sapiens; summary of the method: as §3

T1 sequence (P68871 2-147 partner limits assumed): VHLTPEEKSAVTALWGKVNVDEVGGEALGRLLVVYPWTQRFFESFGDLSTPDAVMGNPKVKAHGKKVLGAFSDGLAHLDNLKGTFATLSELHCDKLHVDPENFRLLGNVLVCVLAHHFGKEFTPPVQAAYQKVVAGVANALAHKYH
T1 sequence (P69905 2-142 limits assumed): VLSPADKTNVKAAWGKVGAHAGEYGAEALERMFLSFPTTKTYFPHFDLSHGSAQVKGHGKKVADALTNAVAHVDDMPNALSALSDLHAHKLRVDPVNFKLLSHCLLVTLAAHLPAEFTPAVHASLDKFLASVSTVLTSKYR

Row | SMILES | P50e [1] [mmHg] | Hill coefficient (n50) [2] | P50e/P50c [3] | also measured
1 | Cc1cc(C)cc(NC(=O)Cc2ccc(OC(F)C(=O)O)cc2)c1 (centres undefined) | 5.9 | 2.5 | 1.2 | 
2 | CCC(C)(Oc1ccc(CC(=O)Nc2cc(C)cc(C)c2)cc1)C(=O)O (stereo in doubt; (-)-10) | 10.5 | 2.3 | 2.1 | 
3 | CCC(Oc1ccc(CC(=O)Nc2cc(C)cc(Cl)c2)cc1)C(=O)O (centres undefined) | 13.1 | 2.6 | 2.6 | 
4 | Cc1cc(C)cc(NC(=O)Cc2ccc(O[C@]3(C(=O)O)CCO[C@H]3C)cc2)c1 | 9.3 | 2.6 | 1.9 | 
5 | CC1CCCC1(Oc1ccc(CC(=O)Nc2ccc3c(c2)CCC3)cc1)C(=O)O (centres undefined) | 13.8 | 2.6 | 2.8 | 
6 | Cc1cc(C)cc(NC(=O)Cc2ccc(OC(C)C(=O)O)cc2)c1 (single isomer, unassigned; (+)) [listing 1 of 2 here] |  |  |  | P50e (Homo sapiens [4]): 47.4 mmHg; P50c (Homo sapiens [5]): 27.3 mmHg; P50e (Homo sapiens [6]): 48.7 mmHg
7 | Cc1cc(C)cc(NC(=O)Cc2ccc(OC3(C(=O)O)CCC(C)C3)cc2)c1 (centres undefined) | 12.9 | 2.5 | 2.6 | 
8 | Cc1cc(C)cc(NC(=O)Cc2ccc(OC3(C(=O)O)CCOC3C)cc2)c1 (centres undefined) | 7.6 | 2.4 | 1.5 | 
9 | CCCC(Oc1ccc(CC(=O)Nc2cc(C)cc(C)c2)cc1)C(=O)O (centres undefined) | 16.1 | 2.5 | 3.2 | 
10 | CCC(Oc1ccc(CC(=O)Nc2ccc3c(c2)CCC3)cc1)C(=O)O (centres undefined) | 9.1 | 2.6 | 1.8 | 
11 | Cc1cc(Cl)cc(NC(=O)Cc2ccc(OC3(C(=O)O)CCCC3C)cc2)c1 (centres undefined) | 21.9 | 2.4 | 4.4 | 
12 | CCC(C)(Oc1ccc(CC(=O)Nc2cc(C)cc(C)c2)cc1)C(=O)O (single isomer, unassigned; (+)) | 17.4 | 2.4 | 3.5 | 
13 | COCC(C)(Oc1ccc(CC(=O)Nc2cc(C)cc(C)c2)cc1)C(=O)O (centres undefined) | 8.4 | 2.4 | 1.7 | 
14 | Cc1cc(C)cc(NC(=O)Cc2ccc(OC3(C(=O)O)CCOCC3)cc2)c1 | 7.6 | 2.4 | 1.5 | 
15 | CCCCC(Oc1ccc(CC(=O)Nc2cc(C)cc(C)c2)cc1)C(=O)O (centres undefined) | 17 | 2.5 | 3.4 | 
16 | Cc1cc(C)cc(NC(=O)Cc2ccc(OC(C)C(=O)O)cc2)c1 (racemic) [listing 1 of 2 here] |  |  |  | P50e (Homo sapiens [4]): 47.2 mmHg; P50c (Homo sapiens [5]): 27.2 mmHg; P50e (Homo sapiens [6]): 43.5 mmHg
17 | Cc1cc(C)cc(NC(=O)Cc2ccc(OC3(C(=O)O)CCCC3)cc2)c1 | 25.7 | 2.4 and 1.66 | 5.1 | ΔP50 (P50e minus P50c) [7]: 42.3 mmHg; P50e (Homo sapiens [4]): 74.7 mmHg; P50C (Homo sapiens [5]): 28.9 mmHg; P50e (Homo sapiens [6]): 67.7 mmHg
18 | Cc1cc(C)cc(NC(=O)Cc2ccc(OC(C)C(=O)O)cc2)c1 (single isomer, unassigned; (+)) [listing 2 of 2 here] | 9.8 | 2.6 and 1.9 | 2 | ΔP50 (P50e minus P50c) [7]: 20.7 mmHg
19 | Cc1cc(C)cc(NC(=O)Cc2ccc(OC(C)C(=O)O)cc2)c1 (single isomer, unassigned; (-)) [listing 1 of 2 here] |  |  |  | P50e (Homo sapiens [4]): 39.7 mmHg; P50c (Homo sapiens [5]): 27.8 mmHg; P50e (Homo sapiens [6]): 40.5 mmHg
20 | CCC(Oc1ccc(CC(=O)Nc2cc(C)cc(C)c2)cc1)C(=O)O (single isomer, unassigned; (+)) | 18 | 2.7 | 3.6 | 

Row | SMILES | P50e [1] [mmHg] | Hill coefficient (n50) [2] | P50e/P50c [3] | also measured
21 | Cc1cc(C)cc(NC(=O)Cc2ccc(OC(C)C(=O)O)cc2)c1 (single isomer, unassigned; (-)) [listing 2 of 2 here] | 6.6 | 2.5 and 2.2 | 1.3 | ΔP50 (P50e minus P50c) [7]: 12.3 mmHg
22 | Cc1cc(C)cc(NC(=O)Cc2ccc(O[C@@]3(C(=O)O)CCC[C@@H]3C)cc2)c1 | 19.9 | 2.6 and 1.8 | 4 | ΔP50 (P50e minus P50c) [7]: 20.6 mmHg; P50c [8]: 25.7 mmHg; P50e [9]: 42.4 mmHg; P50e [10]: 46.8 mmHg; P50e [11]: 49.7 mmHg
23 | Cc1cc(C)cc(NC(=O)Cc2ccc(O[C@@]3(C(=O)O)CCO[C@@H]3C)cc2)c1 | 7.7 | 2.8 | 1.5 | 
24 | Cc1cc(Cl)cc(NC(=O)Cc2ccc(OC(C)C(=O)O)cc2)c1 (centres undefined) | 9.4 | 2.6 | 1.9 | 
25 | CCC(Oc1ccc(CC(=O)Nc2cc(C)cc(C)c2)cc1)C(=O)O (single isomer, unassigned; (-)) | 9.8 | 2.8 | 2 | 
26 | CCC(Oc1ccc(CC(=O)Nc2cc(C)cc(C)c2)cc1)C(=O)O (stereo in doubt; 32) | 13 | 2.7 | 2.6 | 
27 | Cc1cc(C)cc(NC(=O)Cc2ccc(O[C@]3(C(=O)O)CCC[C@H]3C)cc2)c1 | 30.7 | 2.4 and 1.6 | 6.1 | ΔP50 (P50e minus P50c) [7]: 47.6 mmHg; P50e (Homo sapiens [4]): 78.5 mmHg; P50c (Homo sapiens [5]): 27.9 mmHg; P50e (Homo sapiens [6]): 72.5 mmHg
28 | CC(Oc1ccc(CC(=O)Nc2ccc3c(c2)CCC3)cc1)C(=O)O (centres undefined) | 6.3 | 2.7 | 1.3 | 
29 | CCCC(C)(Oc1ccc(CC(=O)Nc2cc(C)cc(C)c2)cc1)C(=O)O (centres undefined) | 11.7 | 2.7 | 2.3 | 
30 | Cc1cc(C)cc(NC(=O)Cc2ccc(OC3(C(=O)O)CCCC(C)C3)cc2)c1 (centres undefined) | 10.3 | 2.5 | 2.1 | 
31 | CCC(C)(Oc1ccc(CC(=O)Nc2ccc3c(c2)CCC3)cc1)C(=O)O (centres undefined) | 10.6 | 2.3 | 2.1 | 
32 | Cc1cc(C)cc(NC(=O)Cc2ccc(OC(C)C(=O)O)cc2)c1 (racemic) [listing 2 of 2 here] | 9.3 | 2.6 and 2 | 1.9 | ΔP50 (P50e minus P50c) [7]: 18.2 mmHg
33 | CC1CCC(Oc2ccc(CC(=O)Nc3ccc4c(c3)CCC4)cc2)(C(=O)O)C1 (centres undefined) | 12.7 | 2.6 | 2.5 | 
34 | Cc1cc(Cl)cc(NC(=O)Cc2ccc(OC3(C(=O)O)CCC(C)C3)cc2)c1 (centres undefined) | 14 | 2.4 | 2.8 | 
35 | Cc1cc(C)cc(NC(=O)Cc2ccc(OC3(C(=O)O)CCCC3C)cc2)c1 (racemic) | 21.6 | 2.3 and 1.6 | 4.3 | ΔP50 (P50e minus P50c) [7]: 40.1 mmHg; P50e (Homo sapiens [4]): 66 mmHg; P50c (Homo sapiens [5]): 26.5 mmHg; P50e (Homo sapiens [6]): 67.2 mmHg
36 | Cc1cc(C)cc(NC(=O)Cc2ccc(OC(C)(C)C(=O)O)cc2)c1 [EFAPROXIRAL] | 23.4 | 2.3 and 1.47 | 4.7 | ΔP50 (P50e minus P50c) [7]: 45.2 mmHg; P50e (Homo sapiens [4]): 76.5 mmHg; P50c (Homo sapiens [5]): 29.8 mmHg; P50e (Homo sapiens [6]): 73.4 mmHg
37 | CCC(C)(Oc1ccc(CC(=O)Nc2cc(C)cc(Cl)c2)cc1)C(=O)O (centres undefined) | 16.6 | 2.5 | 3.3 | 
38 | CC(C)(Oc1ccc(CC(=O)Nc2ccc3c(c2)CCC3)cc1)C(=O)O | 15.3 | 2.6 | 3 | 
39 | Cc1cc(Cl)cc(NC(=O)Cc2ccc(OC(C)(C)C(=O)O)cc2)c1 | 21 | 2.4 | 4.4 | 
40 | CCC(C)(Oc1ccc(CC(=O)Nc2cc(C)cc(C)c2)cc1)C(=O)O (stereo in doubt; 10) | 13.3 | 2.4 | 2.7 | 

Source: ChEMBL document CHEMBL1132954, “Synthesis and structure-activity relationships of chiral allosteric modifiers of hemoglobin” (2000)
